The record followed here is ChEMBL document CHEMBL1140222, “Identification of G protein-coupled receptor 120-selective agonists derived from PPARgamma agonists” (J Med Chem, 2008).

Calls of active or inactive are those of the source. The calls are words filed in the database; no cut-off is given here.

The target of experiment [1] is T1, Free fatty acid receptor 4 (Homo sapiens, UniProt Q5NUL3).
T1 sequence (Q5NUL3 whole entry): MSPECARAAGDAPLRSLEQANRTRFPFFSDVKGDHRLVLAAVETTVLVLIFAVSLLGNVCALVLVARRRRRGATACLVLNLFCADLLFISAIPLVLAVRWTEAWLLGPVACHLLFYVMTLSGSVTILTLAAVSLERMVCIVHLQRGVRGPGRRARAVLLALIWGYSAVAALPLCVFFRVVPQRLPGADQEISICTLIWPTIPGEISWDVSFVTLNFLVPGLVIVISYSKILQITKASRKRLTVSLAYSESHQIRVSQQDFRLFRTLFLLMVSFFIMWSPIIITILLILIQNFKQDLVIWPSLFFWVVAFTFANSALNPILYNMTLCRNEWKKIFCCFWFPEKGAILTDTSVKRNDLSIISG
As to the kind of experiment: Agonist activity at human GPR120-G-alpha-16 fusion protein expressed in Flp-in HEK293 cells assessed as effect on intracellular calcium concentration by FLIPR assay. It counts as functional, cell-based. Summed up: (§1)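 Intracellular Ca2+ rise read by FLIPR in HEK293 cells expressing human GPR120 or human GPR40; EC50 values derived from concentration–response, means of at least three experiments.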

For experiment [2], the target named is T2, Free fatty acid receptor 1 (Homo sapiens, UniProt O14842). As to the kind of experiment: Agonist activity at human GPR40 expressed in T-REx HEK293 cells assessed as effect on intracellular calcium concentration by FLIPR assay. It counts as functional, cell-based. Summed up: as §1
T2 sequence (O14842 whole entry): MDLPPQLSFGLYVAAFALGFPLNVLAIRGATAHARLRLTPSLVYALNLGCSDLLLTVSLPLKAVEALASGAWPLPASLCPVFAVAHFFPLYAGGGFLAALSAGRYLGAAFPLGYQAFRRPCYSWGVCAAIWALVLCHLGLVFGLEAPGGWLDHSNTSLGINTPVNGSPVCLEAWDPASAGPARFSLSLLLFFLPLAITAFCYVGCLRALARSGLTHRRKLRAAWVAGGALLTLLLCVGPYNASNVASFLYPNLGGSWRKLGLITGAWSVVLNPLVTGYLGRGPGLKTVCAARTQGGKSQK
For experiment [3], the target named is T2, Free fatty acid receptor 1. Kind of experiment: Agonist activity at human GPR40 expressed in T-REx HEK293 cells assessed as effect on intracellular calcium concentration at 10 uM by FLIPR assay relative to […]. It is filed as functional, cell-based. Summed up: (§2)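 FLIPR fluorometric measurement of intracellular Ca2+ in HEK293 cells expressing human GPR40 or human GPR120. Test compound at 10 µM; response expressed as percent of that evoked by 10 µM α-linolenic acid reference. Means of at least three experiments.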

The next experiment is filed under the species Homo sapiens. Kind of experiment: Selectivity index, ratio of EC50 for human GPR40 to EC50 for human GPR120. Summed up:
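Selectivity index computed as EC50 at GPR40 divided by EC50 at GPR120, both from FLIPR Ca2+ assays in HEK293 cells expressing each human receptor; EC50 means of at least three experiments.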

In a further experiment the test system is HEK293. Kind of experiment: Agonist activity at PPAR expressed in HEK293 cells at 10 to 100 uM after 12 to 16 hrs by luciferase-beta galactosidase transactivation assay. It is filed as functional, cell-based.
Experiment [4] addresses T3, Free fatty acid receptor 4 (Homo sapiens) (UniProt Q5NUL3).
T3 sequence (whole entry): T1 sequence (Q5NUL3 whole entry)
As to the kind of experiment: Agonist activity at human GPR120-G-alpha-16 fusion protein expressed in Flp-in HEK293 cells assessed as effect on intracellular calcium concentration at 10 uM by FLIPR assay relative to […]. It is filed as functional, cell-based. The essentials: as §2

On to `O=C(O)CCCc1ccc(OCCN(c2ccccc2)c2ccccn2)cc1`, for which the concentration for a half-maximal effect (EC50) turned out to be 1.2 µM in experiment [1] and 19 µM in experiment [2]. Further, the Activity was determined as 26% in experiment [3] and 115% in experiment [4]. The Ratio EC50 in the experiment listed under Homo sapiens came to 16. Besides, the result in the experiment with HEK293 was inactive.
On to `O=C(O)CCCc1ccc(OCCN(c2ccccc2)c2cc(Cl)ccn2)cc1`, for which the figures for the Activity in experiment [3] and in experiment [4] were 68% and 100%, respectively.
As for `Cc1cccc(N(CCOc2ccc(CCCC(=O)O)cc2)c2ccccc2)n1`, the Activity in experiment [3] was 34%; in experiment [4], 81%.
Turning to `O=C(O)CCc1ccc(OCCN(c2ccccn2)c2ccccn2)cc1`, the Activity in experiment [3] and in experiment [4] was 0% each time.
Consider `Cc1ccc(N(CCOc2ccc(CCCC(=O)O)cc2)c2ccccn2)cc1`, for which the results for the Activity in experiment [3] and in experiment [4] were 26% and 78%, respectively.
The corresponding values for `CCCCCCCN(CCOc1ccc(CCC(=O)O)cc1)c1ccccn1` are 99% and 0%.
In the case of `CCCCCCCCCN(CCOc1ccc(CCC(=O)O)cc1)c1ccccn1`, the Activity was 121% in experiment [3] and 0% in experiment [4].
Turning to `CC/C=C\C/C=C\C/C=C\CCCCCCCC(=O)O` [LINOLENIC ACID], the EC50 stood at 2.6 µM in experiment [1] and 5.2 µM in experiment [2]. In addition, the Activity in experiment [3] and in experiment [4] was 100% in each case. Also, the Ratio EC50 in the experiment listed under Homo sapiens came to 2.
For the compound `CCN(CCOc1ccc(CCC(=O)O)cc1)c1ccccn1`, the Activity in experiment [3] is 147%; in experiment [4] it was 45%.
The corresponding values for `CCCCN(CCOc1ccc(CCCC(=O)O)cc1)c1ccccn1` are 10% and 41%.
`O=C(O)CCCc1ccc(OCCN(c2ccccc2)c2ccccc2)cc1`: the Activity in experiment [3] was found to be 21%; in experiment [4] it was 88%.
The corresponding values for `O=C(O)CCc1ccc(OCCN(c2ccccc2)c2ccccn2)cc1` are 98% and 56%.
The corresponding values for `O=C(O)CCCc1ccc(OCCN(c2ccccc2)c2nc3ccccc3s2)cc1` are 32% and 73%.
As for `CCCN(CCOc1ccc(CCC(=O)O)cc1)c1ccccn1`, the Activity in experiment [3] is 125%; in experiment [4], 57%.
For `Cc1ccnc(N(CCOc2ccc(CCCC(=O)O)cc2)c2ccccc2)c1`, the Activity in experiment [3] turned out to be 43%; in experiment [4], 81%.
Turning to `CCCCN(CCOc1ccc(CCC(=O)O)cc1)c1ccccn1`, the Activity is 215% in experiment [3] and 33% in experiment [4].
The corresponding values for `CN(CCOc1ccc(CCC(=O)O)cc1)c1ccccn1` are 58% and 0%.
The corresponding values for `O=C(O)CCCc1ccc(OCCN(c2cccnc2)c2ccccn2)cc1` are 1% and 65%.
`O=C(O)CCCc1ccc(OCCN(c2ccccc2)c2nc3ccccc3o2)cc1`: the Activity came out at 8% in experiment [3] and 43% in experiment [4].
The corresponding values for `O=C(O)CCCc1ccc(OCCN(c2ccc3ccccc3c2)c2ccccn2)cc1` are 27% and 37%.
Turning to `O=C(O)CCCc1ccc(OCCN(Cc2ccccc2)c2ccccn2)cc1`, the Activity is 26% in experiment [3] and 56% in experiment [4].
For `O=C(O)CCCc1ccc(OCCN(c2ccc(F)cc2)c2ccccn2)cc1`, the values for the Activity in experiment [3] and in experiment [4] were 23% and 59%, respectively.
The corresponding values for `CCCCCCN(CCOc1ccc(CCC(=O)O)cc1)c1ccccn1` are 104% and 31%.
On to `O=C(O)CCCc1ccc(OCCN(c2ccccc2)c2nccs2)cc1`, for which the EC50 stood at 1.7 µM in experiment [1] and 21 µM in experiment [2]. Also, the Activity in experiment [3] was found to be 30%; in experiment [4], 106%. Also, the Ratio EC50 in the experiment listed under Homo sapiens came to 12.
On to `O=C(O)CCCc1ccc(OCCN(c2cccc(F)c2)c2ccccn2)cc1`, for which the Activity was 33% in experiment [3] and 71% in experiment [4].
For `O=C(O)CCCCc1ccc(OCCN(c2ccccc2)c2ccccn2)cc1`, the Activity in experiment [3] came out at 99%; in experiment [4] it was 58%.
The corresponding values for `O=C(O)CCCc1ccc(OCCN(c2ccccc2)c2cccc(Cl)n2)cc1` are 32% and 70%.
